The values that follow come from ChEMBL document CHEMBL1122895, “Aldose reductase inhibitors: a potential new class of agents for the pharmacological control of certain diabetic complications” (J Med Chem, 1985).

What is called pIC50 is the negative decadic logarithm of the IC50, by convention in mol/L. A lower pIC50 goes with a high IC50.

pIC50: −log10 of the molar value.

For assay [1], the target named is T1, Aldo-keto reductase family 1 member B1 (Homo sapiens, UniProt P15121). Kind of assay: Inhibitory activity against human placental aldose reductase (HPAR). In a few lines:
(§1)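 Human placental aldose reductase was purified at 4 °C. Enzyme activity was read photometrically at 340 nm, with 10 mM DL-glyceraldehyde as substrate. IC50 values came from simple linear regressions of Marquardt-Levenberg iterative curve fitting.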

Assay [2] deals with Aldo-keto reductase family 1 member B1 (Rattus norvegicus, UniProt P07943). The assay is described as follows: Inhibitory activity against rat lens aldose reductase (RLAR).
Assay [3] addresses T1, Aldo-keto reductase family 1 member B1. Kind of assay: Inhibitory activity against human placental aldose reductase in 30 -70% (NH4)2SO4.
The target is the same in assay [4]. Kind of assay: (§2) Inhibitory activity against human placental aldose reductase in Orange A column at time 2.
For assay [5] the target is unchanged. Kind of assay: Inhibitory activity against human placental aldose reductase in Sepharose 4B column at time 1.
The target is the same in assay [6]. The assay is described as follows: Inhibitory activity against human placental aldose reductase in Orange A column at day 8.
The target is the same in assay [7]. Kind of assay: Inhibitory activity against human placental aldose reductase in Sepharose 4B column at day 7.
Assay [8] has the same target. Kind of assay: Inhibitory activity against human placental aldose reductase in Orange A column at day 2. In a few lines: as §1
Assay [9] has the same target. The assay is described as follows: Inhibitory activity against human placental aldose reductase in Sepharose 4B column at day 1. In a few lines: as §1
Assay [10] shares this target. The description is as §2. In a few lines:
as §1
The source holds these as a separate data set.

The target is the same in assay [11]. Kind of assay: Inhibitory activity against human placental aldose reductase (HPAR). In a few lines: as §1

Consider `CC(C)OC(=O)c1cc(=O)c2ccc(O)cc2o1`, for which the pIC50 in assay [1] was 5.37; in [2] it was 5.51.
For `O=C(OCc1ccccc1)c1cc(=O)c2ccc(O)cc2o1`, the pIC50 was 5.49 in assay [1] and 5.60 in [2].
As for `CC1OC(O)C(O)C(O)C1Oc1c(-c2ccc(O)c(O)c2)oc2cc(O)cc(O)c2c1=O` (stereo not drawn), the negative logarithm of the IC50 (pIC50) is 5.15 in assay [3]; 4.80 in assay [4]; 4.85 in assay [5]; 5.05 in assay [6]; 4.80 in [7].
Regarding `CCOC(=O)C(=O)Nc1cc([N+](=O)[O-])cc(C(=O)O)c1O`, the pIC50 is 5.14 in assay [3]; 5.49 in assay [8]; 5.35 in assay [9]; 5.40 in assay [6]; 5.08 in assay [7].
`O=C(O)CN1C(=O)c2cccc3cccc(c23)C1=O` [ALRESTATIN]: the pIC50 in assay [3] is 5.19; in assay [5], 4.66; in [6], 4.10; in assay [7], 4.47; in assay [10], 3.85.
For the molecule `O=C(O)c1ccc2nc3cc(O)ccc3c(=O)n2c1`, the negative logarithm of the IC50 (pIC50) was 5.35 in [3]; 4.72 in assay [8]; 5.30 in [9]; 5.14 in assay [6]; 5.14 in [7].
Take `CCOC(=O)c1cc(=O)c2ccc(O)cc2o1`: the pIC50 in [1] is 5.30; in assay [2], 5.64.
On to `O=c1c(Cl)c(-c2nn[nH]n2)oc2ccccc12`, for which the negative-log IC50 (pIC50) in [3] is 5.39; in [8], 3.55; in [9], 4.42; in assay [6], 3.70; in [7], 4.41.
As for `O=C(O)c1cc(=O)c2ccc(O)cc2o1`, the negative logarithm of the IC50 (pIC50) in [11] was 5.74; in assay [2], 5.66.
Take `O=C(O)C1=CC(=O)C2C=CC(O)=CC2O1` (stereo not drawn): the negative-log IC50 (pIC50) in assay [3] is 5.74; in [8] it was 5.23; in assay [9], 5.33; in [6], 5.51; in [7], 5.41.
